Test results taken from ChEMBL document CHEMBL5335771, “Thioxanthenone-based derivatives as multitarget therapeutic leads for Alzheimer's disease” (Eur J Med Chem, 2023).
pIC50: −log10 of the molar value.

Key:
[1] = target: T1, Microtubule-associated protein tau (Homo sapiens, UniProt P10636); test: Inhibition of tau (unknown origin) aggregation expressed in Escherichia coli BL21 (DE3) at 10 uM relative to control
In short: (§1)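 E. coli BL21(DE3) carrying pTARA (T7 RNA polymerase under PBAD) and pRKT42 (four-repeat tau) grown at 37 °C in M9 with 0.5% glucose, antibiotics and 250 μM ThS to OD600 0.6. […] ThS fluorescence ex 430/em 485 nm, normalized to tau-expressing cells (100%) and non-expressing cells (0%); OD600 checked for growth.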

[2] = target: Amyloid-beta precursor protein (Homo sapiens, UniProt P05067); test: Inhibition of amyloid beta 40 peptide (unknown origin) aggregation incubated for 2 hr by ThT fluorescence based spectrofluorimetric analysis
In short: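 Aβ40 peptide aggregation enhanced with 2% HFIP; thioflavin T fluorescence read-out; run in triplicate.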

[3] = target: T1, Microtubule-associated protein tau; test: Inhibition of tau (unknown origin) aggregation expressed in Escherichia coli BL21 (DE3); in short: as §1
Acetylcholinesterase [4] = target: Acetylcholinesterase (Electrophorus electricus, UniProt O42275); test: Inhibition of electric eel AChE using acetylthiocholine iodide as substrate preincubated for 20 mins followed by substrate addition by DTNB reagent based Ellman's method
Cholinesterase [5] = target: Cholinesterase (Homo sapiens, UniProt P06276); test: Inhibition of human recombinant BChE using acetylthiocholine iodide as substrate preincubated for 20 mins followed by substrate addition by DTNB reagent based Ellman's method
In short: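 Human BChE was assayed by the Ellman spectrophotometric method. IC50 values are means of three independent experiments, each run in triplicate.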

Cholinesterase [6] = target: Cholinesterase (Equus caballus, UniProt P81908); test: Inhibition of equine serum BChE using butyrylthiocholine iodide as substrate preincubated for 20 mins followed by substrate addition by DTNB reagent based Ellman's method; assay type: cell-free
Acetylcholinesterase [7] = target: Acetylcholinesterase (Homo sapiens, UniProt P22303); test: Inhibition of human recombinant AChE using acetylthiocholine iodide as substrate preincubated for 20 mins followed by substrate addition by DTNB reagent based Ellman's method
[8] = Cytotoxicity against mouse brain Primary embryonic cortical cell assessed as cell death at 10 uM incubated for 4 hrs by propidium iodide dye based spectrofluorometric analysis relative to control; assay type: toxicity
In short: (§2)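 Primary cortical cultures from E16.5 mouse embryo brains, trypsinized, plated on poly-D-lysine, grown in Neurobasal with glutamine, glucose, 5% horse serum and B27; compounds added at 4 DIV. Propidium iodide 30 μM; baseline F1 read 1 h after PI; ex 530/em 645 nm. Fmax after digitonin permeabilization. % death = 100×(Fn−F1)/(Fmax−F1); mean of three independent experiments.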

[9] = Cytotoxicity against mouse brain Primary embryonic cortical cell assessed as cell death at 5 uM incubated for 4 hrs by propidium iodide dye based spectrofluorometric analysis relative to control; assay type: toxicity; in short: as §2
[10] = Cytotoxicity against mouse brain Primary embryonic cortical cell assessed as cell death at 2.5 uM incubated for 48 hrs by propidium iodide dye based spectrofluorometric analysis relative to control; assay type: toxicity; in short: as §2
[11] = Cytotoxicity against mouse brain Primary embryonic cortical cell assessed as cell death at 5 uM incubated for 24 hrs by propidium iodide dye based spectrofluorometric analysis relative to control; assay type: toxicity; in short: as §2
[12] = Cytotoxicity against mouse brain Primary embryonic cortical cell assessed as cell death at 2.5 uM incubated for 1 hr by propidium iodide dye based spectrofluorometric analysis relative to control; assay type: toxicity; in short: as §2
[13] = Cytotoxicity against mouse brain Primary embryonic cortical cell assessed as cell death at 30 uM incubated for 72 hrs by propidium iodide dye based spectrofluorometric analysis relative to control; assay type: toxicity; in short: as §2
[14] = Cytotoxicity against mouse brain Primary embryonic cortical cell assessed as cell death at 2.5 uM incubated for 72 hrs by propidium iodide dye based spectrofluorometric analysis relative to control; assay type: toxicity; in short: as §2
[15] = Cytotoxicity against mouse brain Primary embryonic cortical cell assessed as cell death at 2.5 uM incubated for 2 hrs by propidium iodide dye based spectrofluorometric analysis relative to control; assay type: toxicity; in short: as §2
[16] = Cytotoxicity against mouse brain Primary embryonic cortical cell assessed as cell death at 10 uM incubated for 6 hrs by propidium iodide dye based spectrofluorometric analysis relative to control; assay type: toxicity; in short: as §2
[17] = Cytotoxicity against mouse brain Primary embryonic cortical cell assessed as cell death at 2.5 uM incubated for 4 hrs by propidium iodide dye based spectrofluorometric analysis relative to control; assay type: toxicity; in short: as §2
[18] = Cytotoxicity against mouse brain Primary embryonic cortical cell assessed as cell death at 30 uM incubated for 24 hrs by propidium iodide dye based spectrofluorometric analysis relative to control; assay type: toxicity; in short: as §2
[19] = Cytotoxicity against mouse brain Primary embryonic cortical cell assessed as cell death at 2.5 uM incubated for 6 hrs by propidium iodide dye based spectrofluorometric analysis relative to control; assay type: toxicity; in short: as §2
[20] = Cytotoxicity against mouse brain Primary embryonic cortical cell assessed as cell death at 30 uM incubated for 3 hrs by propidium iodide dye based spectrofluorometric analysis relative to control; assay type: toxicity; in short: as §2
[21] = Cytotoxicity against mouse brain Primary embryonic cortical cell assessed as cell death at 30 uM incubated for 1 hr by propidium iodide dye based spectrofluorometric analysis relative to control; assay type: toxicity; in short: as §2
[22] = Cytotoxicity against mouse brain Primary embryonic cortical cell assessed as cell death at 5 uM incubated for 48 hrs by propidium iodide dye based spectrofluorometric analysis relative to control; assay type: toxicity; in short: as §2
[23] = Cytotoxicity against mouse brain Primary embryonic cortical cell assessed as cell death at 30 uM incubated for 48 hrs by propidium iodide dye based spectrofluorometric analysis relative to control; assay type: toxicity; in short: as §2
[24] = Cytotoxicity against mouse brain Primary embryonic cortical cell assessed as cell death at 30 uM incubated for 5 hrs by propidium iodide dye based spectrofluorometric analysis relative to control; assay type: toxicity; in short: as §2
[25] = Cytotoxicity against mouse brain Primary embryonic cortical cell assessed as cell death at 5 uM incubated for 72 hrs by propidium iodide dye based spectrofluorometric analysis relative to control; assay type: toxicity; in short: as §2
[26] = Cytotoxicity against mouse brain Primary embryonic cortical cell assessed as cell death at 10 uM incubated for 2 hrs by propidium iodide dye based spectrofluorometric analysis relative to control; assay type: toxicity; in short: as §2
[27] = Cytotoxicity against mouse brain Primary embryonic cortical cell assessed as cell death at 10 uM incubated for 72 hrs by propidium iodide dye based spectrofluorometric analysis relative to control; assay type: toxicity; in short: as §2
[28] = Cytotoxicity against mouse brain Primary embryonic cortical cell assessed as cell death at 5 uM incubated for 1 hr by propidium iodide dye based spectrofluorometric analysis relative to control; assay type: toxicity; in short: as §2
[29] = Cytotoxicity against mouse brain Primary embryonic cortical cell assessed as cell death at 10 uM incubated for 3 hrs by propidium iodide dye based spectrofluorometric analysis relative to control; assay type: toxicity; in short: as §2
[30] = Cytotoxicity against mouse brain Primary embryonic cortical cell assessed as cell death at 5 uM incubated for 3 hrs by propidium iodide dye based spectrofluorometric analysis relative to control; assay type: toxicity; in short: as §2
[31] = Cytotoxicity against mouse brain Primary embryonic cortical cell assessed as cell death at 10 uM incubated for 1 hr by propidium iodide dye based spectrofluorometric analysis relative to control; assay type: toxicity; in short: as §2
[32] = Cytotoxicity against mouse brain Primary embryonic cortical cell assessed as cell death at 2.5 uM incubated for 3 hrs by propidium iodide dye based spectrofluorometric analysis relative to control; assay type: toxicity; in short: as §2
[33] = Cytotoxicity against mouse brain Primary embryonic cortical cell assessed as cell death at 10 uM incubated for 24 hrs by propidium iodide dye based spectrofluorometric analysis relative to control; assay type: toxicity; in short: as §2
[34] = Cytotoxicity against mouse brain Primary embryonic cortical cell assessed as cell death at 30 uM incubated for 6 hrs by propidium iodide dye based spectrofluorometric analysis relative to control; assay type: toxicity; in short: as §2
[35] = Cytotoxicity against mouse brain Primary embryonic cortical cell assessed as cell death at 10 uM incubated for 5 hrs by propidium iodide dye based spectrofluorometric analysis relative to control; assay type: toxicity; in short: as §2
[36] = Cytotoxicity against mouse brain Primary embryonic cortical cell assessed as cell death at 5 uM incubated for 5 hrs by propidium iodide dye based spectrofluorometric analysis relative to control; assay type: toxicity; in short: as §2
[37] = Cytotoxicity against mouse brain Primary embryonic cortical cell assessed as cell death at 10 uM incubated for 48 hrs by propidium iodide dye based spectrofluorometric analysis relative to control; assay type: toxicity; in short: as §2
[38] = Cytotoxicity against mouse brain Primary embryonic cortical cell assessed as cell death at 2.5 uM incubated for 5 hrs by propidium iodide dye based spectrofluorometric analysis relative to control; assay type: toxicity; in short: as §2
[39] = Cytotoxicity against mouse brain Primary embryonic cortical cell assessed as cell death at 30 uM incubated for 2 hrs by propidium iodide dye based spectrofluorometric analysis relative to control; assay type: toxicity; in short: as §2
[40] = Cytotoxicity against mouse brain Primary embryonic cortical cell assessed as cell death at 5 uM incubated for 6 hrs by propidium iodide dye based spectrofluorometric analysis relative to control; assay type: toxicity; in short: as §2
[41] = Cytotoxicity against mouse brain Primary embryonic cortical cell assessed as cell death at 30 uM incubated for 4 hrs by propidium iodide dye based spectrofluorometric analysis relative to control; assay type: toxicity; in short: as §2
[42] = Cytotoxicity against mouse brain Primary embryonic cortical cell assessed as cell death at 5 uM incubated for 2 hrs by propidium iodide dye based spectrofluorometric analysis relative to control; assay type: toxicity; in short: as §2
[43] = Cytotoxicity against mouse brain Primary embryonic cortical cell assessed as cell death at 2.5 uM incubated for 24 hrs by propidium iodide dye based spectrofluorometric analysis relative to control; assay type: toxicity; in short: as §2

Chain of Cholinesterase (Homo sapiens, UniProt P06276) (P06276 whole entry): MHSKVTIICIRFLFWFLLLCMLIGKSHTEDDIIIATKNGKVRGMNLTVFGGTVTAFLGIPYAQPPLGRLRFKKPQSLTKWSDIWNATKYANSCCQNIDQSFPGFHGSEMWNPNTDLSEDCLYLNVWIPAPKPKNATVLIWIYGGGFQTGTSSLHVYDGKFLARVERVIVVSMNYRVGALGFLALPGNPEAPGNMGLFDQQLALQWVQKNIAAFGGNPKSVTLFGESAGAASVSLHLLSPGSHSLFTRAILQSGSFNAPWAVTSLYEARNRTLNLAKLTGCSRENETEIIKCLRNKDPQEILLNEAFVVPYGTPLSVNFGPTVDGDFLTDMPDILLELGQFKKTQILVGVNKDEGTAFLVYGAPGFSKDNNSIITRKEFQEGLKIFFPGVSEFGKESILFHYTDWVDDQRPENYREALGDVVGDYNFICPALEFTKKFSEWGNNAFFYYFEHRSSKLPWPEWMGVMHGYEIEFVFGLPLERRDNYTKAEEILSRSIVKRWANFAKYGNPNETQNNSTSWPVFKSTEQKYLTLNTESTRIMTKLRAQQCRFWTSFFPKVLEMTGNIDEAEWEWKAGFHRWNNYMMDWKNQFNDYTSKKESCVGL
Chain of Amyloid-beta precursor protein (P05067 whole entry): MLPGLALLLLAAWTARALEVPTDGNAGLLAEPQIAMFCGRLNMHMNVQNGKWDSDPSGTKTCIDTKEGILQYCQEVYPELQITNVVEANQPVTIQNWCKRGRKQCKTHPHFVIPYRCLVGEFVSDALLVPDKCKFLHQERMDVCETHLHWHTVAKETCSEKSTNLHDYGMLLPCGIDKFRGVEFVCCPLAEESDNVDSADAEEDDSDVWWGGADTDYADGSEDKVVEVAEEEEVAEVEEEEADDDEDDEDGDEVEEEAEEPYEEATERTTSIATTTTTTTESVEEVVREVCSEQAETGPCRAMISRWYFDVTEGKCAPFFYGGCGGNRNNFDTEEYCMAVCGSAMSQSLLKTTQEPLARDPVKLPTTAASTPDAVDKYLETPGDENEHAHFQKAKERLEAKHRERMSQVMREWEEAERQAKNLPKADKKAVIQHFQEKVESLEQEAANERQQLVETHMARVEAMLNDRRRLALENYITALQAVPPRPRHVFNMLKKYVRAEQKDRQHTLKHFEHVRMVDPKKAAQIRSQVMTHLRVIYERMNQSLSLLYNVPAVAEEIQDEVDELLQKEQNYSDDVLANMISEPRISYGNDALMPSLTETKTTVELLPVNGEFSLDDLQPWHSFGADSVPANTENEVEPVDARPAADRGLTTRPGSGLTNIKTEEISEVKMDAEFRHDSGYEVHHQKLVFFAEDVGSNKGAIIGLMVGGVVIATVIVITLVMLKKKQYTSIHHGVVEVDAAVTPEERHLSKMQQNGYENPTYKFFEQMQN
T1 sequence (P10636 whole entry): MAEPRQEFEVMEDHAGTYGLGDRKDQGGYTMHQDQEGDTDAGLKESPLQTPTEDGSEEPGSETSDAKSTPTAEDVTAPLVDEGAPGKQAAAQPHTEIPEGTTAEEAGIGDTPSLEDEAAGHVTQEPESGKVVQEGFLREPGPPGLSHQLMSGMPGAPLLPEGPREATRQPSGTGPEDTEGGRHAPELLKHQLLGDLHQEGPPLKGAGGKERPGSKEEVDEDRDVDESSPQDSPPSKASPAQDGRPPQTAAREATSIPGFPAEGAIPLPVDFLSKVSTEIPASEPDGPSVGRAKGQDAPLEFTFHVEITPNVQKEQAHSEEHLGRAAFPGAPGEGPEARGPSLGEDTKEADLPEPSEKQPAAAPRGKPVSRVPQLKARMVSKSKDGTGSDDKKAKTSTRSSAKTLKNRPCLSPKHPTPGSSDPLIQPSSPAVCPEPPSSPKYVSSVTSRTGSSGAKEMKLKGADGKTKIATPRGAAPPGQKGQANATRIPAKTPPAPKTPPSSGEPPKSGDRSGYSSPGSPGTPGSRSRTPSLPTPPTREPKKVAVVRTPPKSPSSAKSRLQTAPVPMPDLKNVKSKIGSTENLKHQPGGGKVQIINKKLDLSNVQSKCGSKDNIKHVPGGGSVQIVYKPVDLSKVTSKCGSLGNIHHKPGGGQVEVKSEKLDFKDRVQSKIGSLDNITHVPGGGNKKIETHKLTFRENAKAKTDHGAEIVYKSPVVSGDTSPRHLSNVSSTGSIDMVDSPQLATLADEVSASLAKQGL
Chain of Acetylcholinesterase (Homo sapiens, UniProt P22303) (P22303 whole entry): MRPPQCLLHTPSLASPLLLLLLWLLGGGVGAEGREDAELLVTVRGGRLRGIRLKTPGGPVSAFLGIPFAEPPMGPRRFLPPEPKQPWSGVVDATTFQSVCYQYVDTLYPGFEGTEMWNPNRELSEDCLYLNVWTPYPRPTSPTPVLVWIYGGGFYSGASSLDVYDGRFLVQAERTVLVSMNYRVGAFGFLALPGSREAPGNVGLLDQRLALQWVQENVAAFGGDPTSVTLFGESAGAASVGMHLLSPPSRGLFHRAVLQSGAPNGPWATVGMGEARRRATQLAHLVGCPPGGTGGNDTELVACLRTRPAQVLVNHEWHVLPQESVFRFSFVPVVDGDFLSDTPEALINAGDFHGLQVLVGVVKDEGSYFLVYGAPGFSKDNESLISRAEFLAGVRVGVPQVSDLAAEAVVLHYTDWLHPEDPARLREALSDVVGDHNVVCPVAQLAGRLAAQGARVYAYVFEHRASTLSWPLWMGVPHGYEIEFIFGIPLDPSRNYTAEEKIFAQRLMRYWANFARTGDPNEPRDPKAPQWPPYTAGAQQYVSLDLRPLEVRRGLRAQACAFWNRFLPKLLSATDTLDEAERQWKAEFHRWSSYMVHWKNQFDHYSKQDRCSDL
Chain of Acetylcholinesterase (Electrophorus electricus, UniProt O42275) (O42275 whole entry): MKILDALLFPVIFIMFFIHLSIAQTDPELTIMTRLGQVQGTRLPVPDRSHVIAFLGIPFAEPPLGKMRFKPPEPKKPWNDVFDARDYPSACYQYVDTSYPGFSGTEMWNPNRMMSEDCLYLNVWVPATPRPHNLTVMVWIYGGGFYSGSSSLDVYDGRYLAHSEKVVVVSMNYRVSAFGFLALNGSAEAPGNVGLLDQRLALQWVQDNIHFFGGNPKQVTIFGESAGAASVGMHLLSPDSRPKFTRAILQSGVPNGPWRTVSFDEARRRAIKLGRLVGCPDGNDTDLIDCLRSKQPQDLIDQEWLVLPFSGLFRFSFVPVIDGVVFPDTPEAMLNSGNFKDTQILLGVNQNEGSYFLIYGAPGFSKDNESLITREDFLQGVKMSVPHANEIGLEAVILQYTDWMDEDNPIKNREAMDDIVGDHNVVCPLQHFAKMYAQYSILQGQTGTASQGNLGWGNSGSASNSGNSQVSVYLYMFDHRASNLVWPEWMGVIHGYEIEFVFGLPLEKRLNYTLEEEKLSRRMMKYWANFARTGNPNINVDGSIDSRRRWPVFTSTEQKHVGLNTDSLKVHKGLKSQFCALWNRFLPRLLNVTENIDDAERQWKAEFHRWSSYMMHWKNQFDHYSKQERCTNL
Chain of Cholinesterase (Equus caballus, UniProt P81908) (P81908 whole entry): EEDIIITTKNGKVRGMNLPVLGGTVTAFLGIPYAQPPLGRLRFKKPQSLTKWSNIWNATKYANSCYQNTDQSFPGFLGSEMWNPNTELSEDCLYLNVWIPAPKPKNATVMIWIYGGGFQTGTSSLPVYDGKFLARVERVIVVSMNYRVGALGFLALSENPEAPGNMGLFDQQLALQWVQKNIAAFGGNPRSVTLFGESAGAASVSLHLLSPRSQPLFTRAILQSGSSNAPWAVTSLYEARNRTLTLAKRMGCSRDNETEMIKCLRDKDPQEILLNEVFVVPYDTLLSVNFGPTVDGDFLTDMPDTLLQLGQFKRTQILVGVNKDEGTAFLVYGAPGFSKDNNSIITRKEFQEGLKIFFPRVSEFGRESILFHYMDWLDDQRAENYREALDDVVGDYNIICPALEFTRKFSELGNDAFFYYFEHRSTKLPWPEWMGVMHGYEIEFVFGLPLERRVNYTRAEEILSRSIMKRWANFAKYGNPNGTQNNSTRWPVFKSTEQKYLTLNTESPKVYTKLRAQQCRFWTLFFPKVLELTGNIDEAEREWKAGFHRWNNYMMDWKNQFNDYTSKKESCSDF

Q: Which inhibition [1] does the source give for `Nc1ccc(NCCC[C@@H]2CCCN3CCCC[C@H]23)c2c(=O)c3ccccc3sc12` here?
A: 26%

Q: And the pIC50 [2]?
A: 5.89

Q: With `Nc1ccc(NC[C@@H]2CCCN3CCCC[C@H]23)c2c(=O)c3ccccc3sc12` as the molecule, how does the pIC50 [3] read?
A: 5.07

Q: And the pIC50 [2]?
A: 4.85

Q: Which results are given for `Cc1ccc(NCCCSC[C@@H]2CCCN3CCCC[C@H]23)c2c(=O)c3ccccc3sc12`?
A: pIC50 (Acetylcholinesterase [4]): 6.74; pIC50 (Cholinesterase [5]): 8.15; pIC50 (Cholinesterase [6]): 7.06; pIC50 (Acetylcholinesterase [7]): 5.11; pIC50 [3]: 4.70; pIC50 [2]: 5.37

Q: What does the source list for `COc1ccc2sc3c(N)ccc(NCC[C@@H]4CCCN5CCCC[C@H]45)c3c(=O)c2c1`?
A: inhibition [1]: 33%; pIC50 (Acetylcholinesterase [4]): 5.72; pIC50 (Cholinesterase [5]): 6.00; pIC50 (Cholinesterase [6]): 6.82; pIC50 (Acetylcholinesterase [7]): 5.62; pIC50 [2]: 4.89

Q: Which results are given for `CCN(CC)CCCNc1ccc([N+](=O)[O-])c2sc3ccc(OC)cc3c(=O)c12`?
A: pIC50 [3]: 5.32; pIC50 [2]: 4.77

Q: For `COc1ccc2sc3c(C)ccc(NCCC[C@@H]4CCCN5CCCC[C@H]45)c3c(=O)c2c1`, which Activity [8] is on record?
A: 5.3%

Q: And the Activity [9]?
A: 3.3%

Q: What about the Activity [10] of the same molecule?
A: 18.4%

Q: What about the Activity [11] of the same molecule?
A: 17.8%

Q: What about the Activity [12] of the same molecule?
A: -0.1%

Q: And the Activity [13]?
A: 54.3%

Q: What about the Activity [14] of the same molecule?
A: 33.6%

Q: And the Activity [15]?
A: 1.6%

Q: What about the Activity [16] of the same molecule?
A: 4%

Q: What about the Activity [17] of the same molecule?
A: 2.2%

Q: And the Activity [18]?
A: 48.6%

Q: What about the Activity [19] of the same molecule?
A: 2%

Q: And the Activity [20]?
A: 7.1%

Q: What about the Activity [21] of the same molecule?
A: 3.8%

Q: And the Activity [22]?
A: 27.8%

Q: What about the Activity [23] of the same molecule?
A: 52.4%

Q: And the Activity [24]?
A: 9.3%

Q: And the Activity [25]?
A: 37.6%

Q: What about the Activity [26] of the same molecule?
A: 5.8%

Q: What about the Activity [27] of the same molecule?
A: 42.1%

Q: And the Activity [28]?
A: 1%

Q: And the Activity [29]?
A: 4.9%

Q: What about the Activity [30] of the same molecule?
A: 1.8%

Q: What about the Activity [31] of the same molecule?
A: 4.2%

Q: And the Activity [32]?
A: 1.8%

Q: What about the Activity [33] of the same molecule?
A: 19.6%

Q: And the Activity [34]?
A: 10.7%

Q: And the Activity [35]?
A: 6.1%

Q: What about the Activity [36] of the same molecule?
A: 4.4%

Q: What about the Activity [37] of the same molecule?
A: 27.4%

Q: What about the Activity [38] of the same molecule?
A: 1.9%

Q: What about the pIC50 [3] of the same molecule?
A: 5.23

Q: What about the Activity [39] of the same molecule?
A: 5.7%

Q: What about the Activity [40] of the same molecule?
A: 5.7%

Q: And the Activity [41]?
A: 9.5%

Q: And the pIC50 [2]?
A: 5.60

Q: And the Activity [42]?
A: 3.4%

Q: What about the Activity [43] of the same molecule?
A: 8.9%

Q: What does the source list for `Cc1ccc(NCCC[C@@H]2CCCN3CCCC[C@H]23)c2c(=O)c3ccccc3sc12`?
A: inhibition [1]: 26%; pIC50 [2]: 5.37

Q: Which results are given for `O=c1c2ccccc2sc2c([N+](=O)[O-])ccc(NC[C@@H]3CCCN4CCCC[C@H]34)c12`?
A: pIC50 [3]: 4.82; pIC50 [2]: 4.70

Q: Which results are given for `Cc1ccc(NCCC[C@@H]2CCCN3CCCC[C@H]23)c2c(=O)c3ccccc3oc12`?
A: pIC50 (Acetylcholinesterase [4]): 6.85; pIC50 (Cholinesterase [5]): 6.52; pIC50 (Cholinesterase [6]): 6.43; pIC50 (Acetylcholinesterase [7]): 5.06; pIC50 [3]: 4.64; pIC50 [2]: 4.89

Q: Which results are given for `COc1ccc2sc3c([N+](=O)[O-])ccc(NCC[C@@H]4CCCN5CCCC[C@H]45)c3c(=O)c2c1`?
A: pIC50 (Acetylcholinesterase [4]): 5.64; pIC50 (Cholinesterase [5]): 5.74; pIC50 (Cholinesterase [6]): 6.82; pIC50 (Acetylcholinesterase [7]): 5.32; pIC50 [3]: 5.16; pIC50 [2]: 5.04
